This is an account of results in ChEMBL document CHEMBL1125727 (J Med Chem, 1991).

Assay type in all cases: functional, cell-based
For assay [1], the system named is P388. Nature of the assay: Percentage increase in lifespan of drug-related tumor bearing animals when heated at the optimal dose and tested in murine leukemia P388 cell lines. The settings on record: Mus musculus. In a few lines: (§1)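 Mice inoculated intraperitoneally with 10⁶ P388 leukemia cells. Single drug dose on day 1 in 0.1 or 0.2 mL of 30% v/v ethanol/water. Optimal dose given in mg/kg. ILS is the percentage increase in lifespan at the optimal dose, with values above 20% taken as significant.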

A further assay concerns CHO-AA8. Briefly: Compound was evaluated for in vitro cytotoxicities against Chinese hamster ovary derived AA8 cell lines. To be noted: Cricetulus griseus. In a few lines:
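AA8 cells kept in exponential growth in Alpha MEM with 10% fetal calf serum. Log-phase cultures in 96-well plates, drug exposure 18 h, ended by three washes with fresh medium, then 72 h further growth. Cell density read by methylene blue staining. IC50 is the nominal concentration reducing cell density to 50% of control, with eight controls per plate.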

A further assay deals with UV4. Nature of the assay: Hypersensitivity factor obtained from in vitro cytotoxicities against Chinese hamster ovary derived AA8 / UV4 cell lines. The settings on record: Cricetulus griseus. In a few lines: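 HF = IC50(AA8)/IC50(UV4). Both lines kept in Alpha MEM with 10% fetal calf serum and exposed to drug for 18 h, then washed three times and grown 72 h more. Density read by methylene blue. Each IC50 is the nominal concentration giving 50% of control density, with eight controls per plate.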

Assay [2] deals with P388. Nature of the assay: In vitro cytotoxicity against murine leukemia P388 cell line. To be noted: Mus musculus. In short, it runs like this:
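P388 cells kept in exponential growth in RPMI 1640 with 10% fetal calf serum. Log-phase cultures in 96-well plates with drug present throughout 72 h growth. Final density read by a modified MTT method. IC50 is the nominal concentration reducing cell density to 50% of control, with eight controls per plate.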

The test system of assay [3] is P388. Briefly: Optimal dose administered as a single dose by intraperitoneal inoculation of 10 X E6 murine leukemia P388 cell lines. The settings on record: Mus musculus. In short, it runs like this: as §1

The compound `COc1cc(NS(C)(=O)=O)ccc1Nc1ccc(C(=O)NCCCc2ccc(N(CCCl)CCCl)cc2)c2nc3ccccc3cc12` returned an ILS with P388 [1] of 26%. Moreover, the half-inhibitory concentration (IC50) was > 4000 µM in the assay on CHO-AA8 and 0.18 µM in the assay with P388 [2]. For the same compound, in the assay on UV4, the HF is > 50. This compound returned an OD in the assay on P388 [3] of 65 mg/kg.

Turning to `CN(C)CCNC(=O)c1ccc(NCCCc2ccc(N(CCCl)CCCl)cc2)c2cc3ccccc3nc12`, the IC50 in the assay on CHO-AA8 stood at 0.21 µM; in the assay on P388 [2], 0.06 µM. Besides, the HF in the assay with UV4 turned out to be 19. In addition, in the assay with P388 [3], the OD was found to be 13.3 mg/kg.

In the assay with P388 [1], `CCN(CCCl)c1ccc(CCCNC(=O)c2ccc(NCCCc3ccc(N(CC)CCCl)cc3)c3cc4ccccc4nc23)cc1` returned an increase in lifespan (ILS) of 25%. Besides, the figures for the IC50 with CHO-AA8 and with P388 [2] were 1.5 µM and 0.29 µM, respectively. The HF in the assay with UV4 was found to be 5.4. The compound also returned an OD with P388 [3] of 45 mg/kg.

In turn, `O=C(O)CCCc1ccc(N(CCCl)CCCl)cc1` [CHLORAMBUCIL] had an ILS in the assay with P388 [1] of 37%. The compound also showed an HF in the assay with UV4 of 58. The compound further had an OD in the assay with P388 [3] of 225 mg/kg.

Take `CCN(CCCl)c1ccc(SCCNC(=O)c2ccc(NCCSc3ccc(N(CC)CCCl)cc3)c3cc4ccccc4nc23)cc1`: the IC50 with CHO-AA8 came to 9.4 µM; in the assay with P388 [2] it was 0.55 µM. In the assay on UV4, this compound gave an HF of 7.4.
